SIRT5 block: SIRT5 desuccinylase inhibitors, primary screen, biochemical, fluorescence imaging, single point, set 5; 330,000 tested, 1.1% active; inhibition, % at 15 µM; NAD-dependent protein deacylase sirtuin-5, mitochondrial (Homo sapiens), Q9NXA8; Purified SirT5, succinyl-peptide AMC, trypsin-coupled fluorescence; in the data active = inhibition above about 15%; inconclusive = no clear call, values can overlap the other calls
Target sequence (Q9NXA8 whole entry, looked up): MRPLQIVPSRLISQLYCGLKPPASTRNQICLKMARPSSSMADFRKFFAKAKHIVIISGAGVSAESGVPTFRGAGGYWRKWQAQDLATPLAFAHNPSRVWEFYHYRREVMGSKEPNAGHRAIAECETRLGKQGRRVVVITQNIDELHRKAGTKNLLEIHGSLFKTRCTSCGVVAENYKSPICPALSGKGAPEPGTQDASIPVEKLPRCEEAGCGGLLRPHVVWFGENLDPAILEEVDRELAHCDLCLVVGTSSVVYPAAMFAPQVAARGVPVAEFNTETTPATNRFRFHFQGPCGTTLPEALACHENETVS
DENV2 CPE: inhibitors of DENV2 cytopathic effect, primary screen, cell-based, plate reader, single concentration; DENV2-infected cells, cytopathic effect rescue; CPE inhibition, % at 9.99 µM; 350,000 tested, 1.7% active; AID 651640, 2012; in the data active = CPE inhibition above about 20%, passing the limit was not always enough; inconclusive = no clear call, values can overlap the other calls; tested in BHK-21 cells
E-sel inducer: E-selectin induction in HUVECs, primary screen, imaging, HUVEC, immunofluorescence imaging, single point | normalized: neutral wells 0, TNF-alpha wells 100 | activation, % at 7.58 µM | 260,000 tested, 0.37% active | AID 686992, 2013;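 active = mean E-selectin-positive cell signal at least 10% of the positive control, reached in at least 60% of replicates, without over 20% cell loss; inconclusive = no rule given, readout overlaps actives, possibly toxicity-flagged; inactive = the rest, including those meeting only one limit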
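Assay system: HUVEC primary endothelial cells. Input: 3,000 HUVEC seeded per well. Doses: one compound dose added by pin transfer. Read-out basis: % PE-positive cells. Benchmarks: TNF-alpha high, DMSO low. Detection: immunofluorescence imaging. Buffer or medium: EGM-2, gelatin.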
PglD inh: C. jejuni PglD acetyltransferase inhibitors, primary screen, biochemical, DTNB colorimetric, single point; UDP-N-acetylbacillosamine N-acetyltransferase PglD (Campylobacter jejuni); 360,000 tested, 0.098% active; AID 602405, 2012; purified PglD enzyme, DTNB colorimetric CoA detection; inhibition, % at 12.5 µM; in the data active = inhibition above about 16%, passing the limit was not always enough; inconclusive = no clear call, values can overlap the other calls
ERAP1 HTS inh: human ERAP1 aminopeptidase inhibitors, primary screen, biochemical, single point, plate reader | Endoplasmic reticulum aminopeptidase 1 (Homo sapiens), Q9NZ08 | inhibition, % at 10.7 µM | recombinant ERAP1, Leu-AMC fluorescence, 60 min | 340,000 tested, 0.15% active;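 active = mean replicate inhibition of at least 30%, or all replicates individually reaching that 30% level; inactive = mean below 30% and not every replicate reaching it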
Of the large screens only hits and unclear results are named; the others gave an inactive call; ! = not active in a repeat. Hits are enriched below; roughly 2.5% of the tested compounds scored in any of these assays.

O=C(Nc1nc(-c2ccc3c(c2)OCO3)cs1)C1COc2ccccc2O1 (stereo unspecified)	SIRT5 block 16 (no result: E-sel inducer)
C/C(=N\NC(=O)COc1ccccc1[N+](=O)[O-])c1cccs1	none
COc1ccc(-c2ccc3n(c2=O)C[C@H]2[C@H](CO)[C@@H](C(=O)NCCN4CCCCC4)N(C)[C@@H]32)cc1	DENV2 CPE 34 (no result: PglD inh)
CO[C@@H]1CN(C)C(=O)c2cc(NS(=O)(=O)c3ccccc3C)ccc2OC[C@H](C)N(C)C[C@H]1C	none
C[C@H](CO)N1C[C@H](C)[C@@H](CN(C)S(=O)(=O)c2ccc(F)cc2)OCCCC[C@H](C)Oc2ccc(NC(=O)c3ccccc3)cc2C1=O	none
COc1cccc(CNC(=O)CCNC(=O)c2ccco2)c1	none
COC(=O)N1C(=O)[C@](c2ccc(Cl)cc2)(C(C)C)N1C(=O)OC	DENV2 CPE 50.2 (no result: SIRT5 block, ERAP1 HTS inh)
COc1ccc(CCn2c(=O)c3cccnc3n(Cc3cccc([N+](=O)[O-])c3)c2=O)cc1OC	E-sel inducer 26.8 (no result: PglD inh)
CCN(C[C@H]1N[C@H](CO)[C@@H]1c1ccccc1)C(=O)c1ccncc1	none (no result: DENV2 CPE)
COC(=O)[C@H]1[C@H](CO)[C@H]2Cn3c(ccc(-c4ccccc4)c3=O)[C@H]2N1CC1CCCCC1	DENV2 CPE 45
C[C@H](c1ccccc1)N1C[C@@H](COCc2ccccc2)Oc2cccc(Oc3ccc(C(C)(C)C)cc3)c2S1(=O)=O	DENV2 CPE 85 (no result: SIRT5 block, PglD inh, ERAP1 HTS inh)
O=C(c1ccccc1)N1CC2(C1)[C@@H](c1ccccc1)[C@@H](CO)N2CC1CC1	DENV2 CPE 21 (no result: PglD inh)
C[C@@H]1CN([C@H](C)CO)C(=O)Cc2cc(NC(=O)Nc3cccc4ccccc34)ccc2O[C@@H]1CN(C)C(=O)NC1CCCCC1	DENV2 CPE 22.0 (no result: E-sel inducer)
CN(C)C(=O)c1ccc(-c2ccc([C@H]3[C@@H](C#N)N(C(=O)C4CCCC4)[C@H]3CO)cc2)cc1	DENV2 CPE 22
CCCC#Cc1ccc([C@H]2[C@H](CO)N3CCCCN(CC4CCOCC4)C[C@@H]23)cc1	DENV2 CPE 56
CCN(C(=O)COC(=O)c1cnc(C)cn1)C1CCS(=O)(=O)C1 (stereo unspecified)	ERAP1 HTS inh 69.0
COc1ccccc1-c1ccccc1[C@@H]1[C@@H](CO)N(C(=O)C2CCC2)[C@H]1C#N	none (no result: PglD inh)
O=C(c1cc2ccccc2oc1=O)N1CCCN(C(=O)c2cc3ccccc3oc2=O)CC1	none (no result: PglD inh)
C[C@@H]1CN([C@@H](C)CO)C(=O)c2cc(C3=CCCCC3)cnc2O[C@H]1CN(C)C(=O)Nc1cccc(F)c1	DENV2 CPE 29.7!
Cc1cccc(C)c1-n1nnnc1C1(C)CCC(=O)N1Cc1cccs1 (stereo unspecified)	DENV2 CPE 57 (no result: PglD inh, ERAP1 HTS inh)
COc1ccc2c3c(n(C)c2c1)[C@H](CO)N(S(=O)(=O)c1ccc(C)cc1)CC31CCN(S(=O)(=O)c2ccc(C)cc2)CC1	none (no result: PglD inh)
COc1ccc(N2CCN(C(=O)Cn3nnc(-c4ccccc4N)n3)CC2)cc1	none (no result: PglD inh)
Cc1cc(C(=O)Nc2cccc3c2O[C@@H](CN(C)CC2CCCCC2)[C@H](C)CN([C@@H](C)CO)C3=O)n(C)n1	none
COc1ccc(NC(=O)CN2CCOCC2)cc1S(=O)(=O)N1CCCCC1	none
CCOC(=O)C1CCc2c(ccc3ccccc23)N1CCC#N (stereo unspecified)	SIRT5 block 35
COc1ccc(-c2cc(=O)oc3cc(OC(C)C(=O)NC(Cc4c[nH]c5ccc(O)cc45)C(=O)O)ccc23)cc1 (stereo unspecified)	DENV2 CPE inconclusive, ERAP1 HTS inh 31 (no result: SIRT5 block, E-sel inducer)
COc1ccc(CC(=O)Nc2cccc(C(C)=O)c2)cc1S(=O)(=O)N1CCOCC1	DENV2 CPE inconclusive
Cc1[nH]nc2c1C(c1ccco1)C(C#N)=C(N)O2 (stereo unspecified)	E-sel inducer 114.4
CCOC(=O)C(C(=O)OCC)C(Nc1ccccc1)c1ccccc1 (stereo unspecified)	none
C[C@@H]1CN([C@@H](C)CO)C(=O)c2cccc(NC(=O)NC3CCCCC3)c2O[C@H]1CN(C)S(=O)(=O)c1ccc(F)cc1	E-sel inducer inconclusive
COc1ccc(NC(=O)N(C)C[C@@H]2OCCCC[C@@H](C)Oc3ccc(NC(=O)Nc4ccc(F)cc4)cc3C(=O)N([C@H](C)CO)C[C@@H]2C)cc1	SIRT5 block 17.8
COc1cccc(-c2cn(CC[C@@H]3CC[C@@H](NC(=O)CN(C)C)[C@H](CO)O3)nn2)c1	none
C[C@@H]1CN([C@H](C)CO)S(=O)(=O)c2ccc(C#CC3CCCC3)cc2O[C@H]1CN(C)Cc1cncnc1	none (no result: SIRT5 block, DENV2 CPE, PglD inh, ERAP1 HTS inh)
C/C(CC(=O)NCc1ccc(Cl)cc1)=N\NC(=O)c1ccccc1F	none (no result: E-sel inducer, PglD inh)
CCC(=O)N(C)C[C@H]1Oc2ncc(-c3ccc(F)cc3)cc2C(=O)N([C@H](C)CO)C[C@@H]1C	none
CCC(=O)N1CC[C@@H]2[C@H](CO)Nc3ccc(C#Cc4ccc(F)cc4)cc3[C@@H]21	E-sel inducer 59.5 (no result: SIRT5 block)
O=C(Cc1ccc(Cl)cc1)N/N=C/c1ccc(O)c(O)c1	none (no result: SIRT5 block)
COc1ccc(C(=O)COC(=O)CCN=C2NS(=O)(=O)c3ccccc32)c(OC)c1	DENV2 CPE 82 (no result: E-sel inducer, PglD inh)
COCCn1c(C)cc(C(=O)CSc2cc(C)c3ccccc3n2)c1C	none (no result: SIRT5 block, DENV2 CPE, E-sel inducer, ERAP1 HTS inh)
O=C(CNC(=O)c1ccc2c(c1)OCO2)Nc1ncccc1O	none
O=C(Nc1nnc(-c2ccco2)o1)c1ccc(S(=O)(=O)N2CCCC2)cc1	none (no result: E-sel inducer, PglD inh)
COc1ccc2c3c(n(C)c2c1)[C@H](CO)N(C)CC31CN(S(C)(=O)=O)C1	DENV2 CPE 22.6 (no result: SIRT5 block, PglD inh, ERAP1 HTS inh)
C/C=C/c1ccc([C@H]2[C@H](CO)N[C@H]2CN(CC(C)C)C(=O)c2ccccn2)cc1	none (no result: ERAP1 HTS inh)
Cc1cccc(S(=O)(=O)N2CCCc3ccccc32)c1	none
CCN(C(=O)COC(=O)c1cccnc1SC)C1CCS(=O)(=O)C1 (stereo unspecified)	none (no result: DENV2 CPE, E-sel inducer)
CC(Oc1ccc2c(-c3ccccc3)cc(=O)oc2c1)C(=O)N[C@H](Cc1c[nH]c2ccccc12)C(=O)O (stereo partly specified)	none (no result: E-sel inducer)
O=C(OCc1ccccc1)N1CCC2CC1c1ccc(N3CCNCC3)cc12 (stereo unspecified)	DENV2 CPE 75.4
C[C@H](CO)N1C[C@H](C)[C@H](CN(C)C(=O)Nc2cccc3ccccc23)Oc2ccc(NC(=O)Nc3cccc4ccccc34)cc2CC1=O	none (no result: ERAP1 HTS inh)
CCOc1ccc(NC(=O)c2ccco2)cc1S(=O)(=O)N1CCCC1	none
